Results on nine molecules are retold here after ChEMBL document CHEMBL3108706, “Design, synthesis, and biological activity of novel dicoumarol glucagon-like peptide 1 conjugates” (J Med Chem, 2013).

Molecules are shown by their SMILES. pEC50: −log10 of the molar value.

One series has as its target albumin (Homo sapiens, UniProt P02768). In words: Binding affinity to human serum albumin at 100 ug/mL after 3 hrs relative to control. As to conditions: read-out: PB (converted). The format is ADME. The method in brief: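 Peptide at 100 μg/mL in PBS (50 μL) was incubated with HSA-conjugated Sepharose resin for 3 h at 25 °C, then centrifuged (1000 rpm, 10 min). Unbound peptide in the supernatant was quantified by micro BCA assay. Nonspecific adsorption was corrected with NHS-inactivated, albumin-free resin.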

A short description of series [1]: Half life in Sprague-Dawley rat plasma at 1000 ng/mL by LC-MS/MS analysis. The format is ADME, cell-free.
Series [2] concerns the target Glucagon-like peptide 1 receptor (Homo sapiens, UniProt P43220). In words: Activation of human GLP-1 receptor overexpressed in HEK293 cells assessed as cAMP accumulation after 20 mins by HTRF assay. The format is functional, cell-based. (In general: Cyclic AMP is a second messenger, typically raised through Gs and lowered through Gi signalling.)

Sequence of albumin (P02768 whole entry): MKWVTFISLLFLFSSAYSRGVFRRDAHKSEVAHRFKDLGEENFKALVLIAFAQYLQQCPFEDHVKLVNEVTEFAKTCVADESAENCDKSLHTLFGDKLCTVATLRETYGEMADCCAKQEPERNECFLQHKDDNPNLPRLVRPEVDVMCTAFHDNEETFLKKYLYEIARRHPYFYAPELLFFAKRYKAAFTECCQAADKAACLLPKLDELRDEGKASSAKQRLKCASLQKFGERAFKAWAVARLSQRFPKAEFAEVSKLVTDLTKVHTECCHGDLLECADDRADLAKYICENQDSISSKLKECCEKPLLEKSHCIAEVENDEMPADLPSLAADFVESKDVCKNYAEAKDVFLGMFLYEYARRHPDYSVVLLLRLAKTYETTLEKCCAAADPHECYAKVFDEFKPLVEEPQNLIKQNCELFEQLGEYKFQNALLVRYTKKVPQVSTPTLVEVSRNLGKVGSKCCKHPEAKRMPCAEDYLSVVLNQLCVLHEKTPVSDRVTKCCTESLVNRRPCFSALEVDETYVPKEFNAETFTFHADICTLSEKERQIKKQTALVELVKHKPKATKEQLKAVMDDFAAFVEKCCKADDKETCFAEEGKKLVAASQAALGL
Sequence of Glucagon-like peptide 1 receptor (P43220 whole entry): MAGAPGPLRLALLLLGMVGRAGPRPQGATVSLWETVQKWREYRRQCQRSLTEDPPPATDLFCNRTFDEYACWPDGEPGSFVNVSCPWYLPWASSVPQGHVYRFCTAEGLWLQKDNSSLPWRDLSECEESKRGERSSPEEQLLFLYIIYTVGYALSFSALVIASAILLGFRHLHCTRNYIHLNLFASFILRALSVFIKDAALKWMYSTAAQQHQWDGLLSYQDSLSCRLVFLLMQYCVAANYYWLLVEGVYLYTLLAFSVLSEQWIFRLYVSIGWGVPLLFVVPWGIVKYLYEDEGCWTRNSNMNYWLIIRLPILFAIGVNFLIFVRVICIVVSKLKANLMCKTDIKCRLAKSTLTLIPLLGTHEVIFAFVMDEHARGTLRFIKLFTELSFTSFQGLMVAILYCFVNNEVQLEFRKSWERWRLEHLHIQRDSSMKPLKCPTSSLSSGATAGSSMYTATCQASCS

As for `CC[C@H](C)[C@H](NC(=O)[C@H](Cc1ccccc1)NC(=O)[C@H](CCC(=O)O)NC(=O)[C@H](CCCCN)NC(=O)[C@H](C)NC(=O)[C@H](C)NC(=O)[C@H](CCC(N)=O)NC(=O)CNC(=O)[C@H](CCC(=O)O)NC(=O)[C@H](CC(C)C)NC(=O)[C@H](Cc1ccc(O)cc1)NC(=O)[C@H](CO)NC(=O)[C@H](CSC1CC(=O)N(CCC(=O)Nc2ccc(C(c3c(O)c4ccccc4oc3=O)c3c(O)c4ccccc4oc3=O)cc2)C1=O)NC(=O)[C@@H](NC(=O)[C@H](CC(=O)O)NC(=O)[C@H](CO)NC(=O)[C@@H](NC(=O)[C@H](Cc1ccccc1)NC(=O)[C@@H](NC(=O)CNC(=O)[C@H](CCC(=O)O)NC(=O)CNC(=O)[C@@H](N)Cc1cnc[nH]1)[C@@H](C)O)[C@@H](C)O)C(C)C)C(=O)N[C@@H](C)C(=O)N[C@@H](Cc1c[nH]c2ccccc12)C(=O)N[C@@H](CC(C)C)C(=O)N[C@H](C(=O)N[C@@H](CCCCN)C(=O)NCC(=O)N[C@@H](CCCNC(=N)N)C(N)=O)C(C)C` (stereo partly specified), on albumin, the fraction unbound at 3 h, 100 ug/mL was 0.31. In addition, the half-life at 1000 ng/mL in series [1] was 13.6 h. Further, the pEC50 in series [2] was 10.58.
In the case of `CC[C@H](C)[C@H](NC(=O)[C@H](Cc1ccccc1)NC(=O)[C@H](CCC(=O)O)NC(=O)[C@H](CCCCN)NC(=O)[C@H](C)NC(=O)[C@H](C)NC(=O)[C@H](CCC(N)=O)NC(=O)CNC(=O)[C@H](CCC(=O)O)NC(=O)[C@H](CC(C)C)NC(=O)[C@H](Cc1ccc(O)cc1)NC(=O)[C@H](CO)NC(=O)[C@H](CO)NC(=O)[C@@H](NC(=O)[C@H](CC(=O)O)NC(=O)[C@H](CO)NC(=O)[C@@H](NC(=O)[C@H](Cc1ccccc1)NC(=O)[C@@H](NC(=O)CNC(=O)[C@H](CCC(=O)O)NC(=O)CNC(=O)[C@@H](N)Cc1cnc[nH]1)[C@@H](C)O)[C@@H](C)O)C(C)C)C(=O)N[C@@H](C)C(=O)N[C@@H](Cc1c[nH]c2ccccc12)C(=O)N[C@@H](CC(C)C)C(=O)N[C@H](C(=O)N[C@@H](CSC1CC(=O)N(CCCCCCCCCCCC(=O)Nc2ccc(C(c3c(O)c4ccccc4oc3=O)c3c(O)c4ccccc4oc3=O)cc2)C1=O)C(=O)NCC(=O)N[C@@H](CCCNC(=N)N)C(N)=O)C(C)C` (stereo partly specified), the fraction unbound at 3 h, 100 ug/mL on albumin is 0.168. The molecule further gave a half-life at 1000 ng/mL in series [1] of 38.6 h. Moreover, the negative-log EC50 (pEC50) in series [2] is 10.74.
In the same order, the values of `CC[C@H](C)[C@H](NC(=O)[C@H](Cc1ccccc1)NC(=O)[C@H](CCC(=O)O)NC(=O)[C@H](CCCCN)NC(=O)[C@H](C)NC(=O)[C@H](C)NC(=O)[C@H](CCC(N)=O)NC(=O)CNC(=O)[C@H](CCC(=O)O)NC(=O)[C@H](CC(C)C)NC(=O)[C@H](Cc1ccc(O)cc1)NC(=O)[C@H](CO)NC(=O)[C@H](CO)NC(=O)[C@@H](NC(=O)[C@H](CC(=O)O)NC(=O)[C@H](CO)NC(=O)[C@@H](NC(=O)[C@H](Cc1ccccc1)NC(=O)[C@@H](NC(=O)CNC(=O)[C@H](CCC(=O)O)NC(=O)CNC(=O)[C@@H](N)Cc1cnc[nH]1)[C@@H](C)O)[C@@H](C)O)C(C)C)C(=O)N[C@@H](C)C(=O)N[C@@H](Cc1c[nH]c2ccccc12)C(=O)N[C@@H](CC(C)C)C(=O)N[C@H](C(=O)N[C@@H](CCCCN)C(=O)NCC(=O)N[C@@H](CCCNC(=N)N)C(=O)N[C@@H](CSC1CC(=O)N(CCCCCC(=O)Nc2ccc(C(c3c(O)c4ccccc4oc3=O)c3c(O)c4ccccc4oc3=O)cc2)C1=O)C(N)=O)C(C)C` (stereo partly specified) are 0.248, 18.6 h and 11.49.
The corresponding values for `CC[C@H](C)[C@H](NC(=O)[C@H](Cc1ccccc1)NC(=O)[C@H](CCC(=O)O)NC(=O)[C@H](CCCCN)NC(=O)[C@H](C)NC(=O)[C@H](C)NC(=O)[C@H](CCC(N)=O)NC(=O)CNC(=O)[C@H](CCC(=O)O)NC(=O)[C@H](CC(C)C)NC(=O)[C@H](Cc1ccc(O)cc1)NC(=O)[C@H](CO)NC(=O)[C@H](CO)NC(=O)[C@@H](NC(=O)[C@H](CC(=O)O)NC(=O)[C@H](CO)NC(=O)[C@@H](NC(=O)[C@H](Cc1ccccc1)NC(=O)[C@@H](NC(=O)CNC(=O)[C@H](CCC(=O)O)NC(=O)CNC(=O)[C@@H](N)Cc1cnc[nH]1)[C@@H](C)O)[C@@H](C)O)C(C)C)C(=O)N[C@@H](C)C(=O)N[C@@H](Cc1c[nH]c2ccccc12)C(=O)N[C@@H](CC(C)C)C(=O)N[C@H](C(=O)N[C@@H](CSC1CC(=O)N(CCCCCC(=O)Nc2ccc(C(c3c(O)c4ccccc4oc3=O)c3c(O)c4ccccc4oc3=O)cc2)C1=O)C(=O)NCC(=O)N[C@@H](CCCNC(=N)N)C(N)=O)C(C)C` (stereo partly specified) are 0.198, 22.1 h and 11.14.
The corresponding values for `CC[C@H](C)[C@H](NC(=O)[C@H](Cc1ccccc1)NC(=O)[C@H](CCC(=O)O)NC(=O)[C@H](CCCCN)NC(=O)[C@H](C)NC(=O)[C@H](C)NC(=O)[C@H](CCC(N)=O)NC(=O)CNC(=O)[C@H](CCC(=O)O)NC(=O)[C@H](CC(C)C)NC(=O)[C@H](Cc1ccc(O)cc1)NC(=O)[C@H](CO)NC(=O)[C@H](CO)NC(=O)[C@@H](NC(=O)[C@H](CC(=O)O)NC(=O)[C@H](CO)NC(=O)[C@@H](NC(=O)[C@H](Cc1ccccc1)NC(=O)[C@@H](NC(=O)CNC(=O)[C@H](CCC(=O)O)NC(=O)CNC(=O)[C@@H](N)Cc1cnc[nH]1)[C@@H](C)O)[C@@H](C)O)C(C)C)C(=O)N[C@@H](C)C(=O)N[C@@H](Cc1c[nH]c2ccccc12)C(=O)N[C@@H](CC(C)C)C(=O)N[C@H](C(=O)N[C@@H](CCCCN)C(=O)NCC(=O)N[C@@H](CCCNC(=N)N)C(=O)N[C@@H](CSC1CC(=O)N(CCC(=O)Nc2ccc(C(c3c(O)c4ccccc4oc3=O)c3c(O)c4ccccc4oc3=O)cc2)C1=O)C(N)=O)C(C)C` (stereo partly specified) are 0.332, 9.7 h and 11.52.
In the case of `CC[C@H](C)[C@H](NC(=O)[C@H](Cc1ccccc1)NC(=O)[C@H](CCC(=O)O)NC(=O)[C@H](CCCCN)NC(=O)[C@H](C)NC(=O)[C@H](C)NC(=O)[C@H](CCC(N)=O)NC(=O)CNC(=O)[C@H](CCC(=O)O)NC(=O)[C@H](CC(C)C)NC(=O)[C@H](Cc1ccc(O)cc1)NC(=O)[C@H](CO)NC(=O)[C@H](CO)NC(=O)[C@@H](NC(=O)[C@H](CC(=O)O)NC(=O)[C@H](CO)NC(=O)[C@@H](NC(=O)[C@H](Cc1ccccc1)NC(=O)[C@@H](NC(=O)CNC(=O)[C@H](CCC(=O)O)NC(=O)CNC(=O)[C@@H](N)Cc1cnc[nH]1)[C@@H](C)O)[C@@H](C)O)C(C)C)C(=O)N[C@@H](C)C(=O)N[C@@H](Cc1c[nH]c2ccccc12)C(=O)N[C@@H](CC(C)C)C(=O)N[C@H](C(=O)N[C@@H](CS)C(=O)NCC(=O)N[C@@H](CCCNC(=N)N)C(N)=O)C(C)C`, the fraction unbound at 3 h, 100 ug/mL at albumin was 0.939. The half-life at 1000 ng/mL in series [1] was 0.6 h. In series [2], the pEC50 is 11.31.
Regarding `CC[C@H](C)[C@H](NC(=O)[C@H](Cc1ccccc1)NC(=O)[C@H](CCC(=O)O)NC(=O)[C@H](CCCCN)NC(=O)[C@H](C)NC(=O)[C@H](C)NC(=O)[C@H](CCC(N)=O)NC(=O)CNC(=O)[C@H](CCC(=O)O)NC(=O)[C@H](CC(C)C)NC(=O)[C@H](Cc1ccc(O)cc1)NC(=O)[C@H](CO)NC(=O)[C@H](CO)NC(=O)[C@@H](NC(=O)[C@H](CC(=O)O)NC(=O)[C@H](CO)NC(=O)[C@@H](NC(=O)[C@H](Cc1ccccc1)NC(=O)[C@@H](NC(=O)CNC(=O)[C@H](CCC(=O)O)NC(=O)CNC(=O)[C@@H](N)Cc1cnc[nH]1)[C@@H](C)O)[C@@H](C)O)C(C)C)C(=O)N[C@@H](C)C(=O)N[C@@H](Cc1c[nH]c2ccccc12)C(=O)N[C@@H](CC(C)C)C(=O)N[C@H](C(=O)N[C@@H](CCCCN)C(=O)NCC(=O)N[C@@H](CCCNC(=N)N)C(N)=O)C(C)C`, the fraction unbound at 3 h, 100 ug/mL on albumin was 0.937. The half-life at 1000 ng/mL in series [1] is 0.8 h.
Consider `CC[C@H](C)[C@H](NC(=O)[C@H](Cc1ccccc1)NC(=O)[C@H](CCC(=O)O)NC(=O)[C@H](CS)NC(=O)[C@H](C)NC(=O)[C@H](C)NC(=O)[C@H](CCC(N)=O)NC(=O)CNC(=O)[C@H](CCC(=O)O)NC(=O)[C@H](CC(C)C)NC(=O)[C@H](Cc1ccc(O)cc1)NC(=O)[C@H](CO)NC(=O)[C@H](CO)NC(=O)[C@@H](NC(=O)[C@H](CC(=O)O)NC(=O)[C@H](CO)NC(=O)[C@@H](NC(=O)[C@H](Cc1ccccc1)NC(=O)[C@@H](NC(=O)CNC(=O)[C@H](CCC(=O)O)NC(=O)CNC(=O)[C@@H](N)Cc1cnc[nH]1)[C@@H](C)O)[C@@H](C)O)C(C)C)C(=O)N[C@@H](C)C(=O)N[C@@H](Cc1c[nH]c2ccccc12)C(=O)N[C@@H](CC(C)C)C(=O)N[C@H](C(=O)N[C@@H](CCCCN)C(=O)NCC(=O)N[C@@H](CCCNC(=N)N)C(N)=O)C(C)C`, for which the fraction unbound at 3 h, 100 ug/mL on albumin was 0.949. The half-life at 1000 ng/mL in series [1] is 0.7 h. Further, in series [2], the negative-log EC50 (pEC50) was 11.49.
In the same order, the values of `CC[C@H](C)[C@H](NC(=O)[C@H](Cc1ccccc1)NC(=O)[C@H](CCC(=O)O)NC(=O)[C@H](CCCCN)NC(=O)[C@H](C)NC(=O)[C@H](C)NC(=O)[C@H](CCC(N)=O)NC(=O)CNC(=O)[C@H](CCC(=O)O)NC(=O)[C@H](CC(C)C)NC(=O)[C@H](Cc1ccc(O)cc1)NC(=O)[C@H](CO)NC(=O)[C@H](CSC1CC(=O)N(CCCCCC(=O)Nc2ccc(C(c3c(O)c4ccccc4oc3=O)c3c(O)c4ccccc4oc3=O)cc2)C1=O)NC(=O)[C@@H](NC(=O)[C@H](CC(=O)O)NC(=O)[C@H](CO)NC(=O)[C@@H](NC(=O)[C@H](Cc1ccccc1)NC(=O)[C@@H](NC(=O)CNC(=O)[C@H](CCC(=O)O)NC(=O)CNC(=O)[C@@H](N)Cc1cnc[nH]1)[C@@H](C)O)[C@@H](C)O)C(C)C)C(=O)N[C@@H](C)C(=O)N[C@@H](Cc1c[nH]c2ccccc12)C(=O)N[C@@H](CC(C)C)C(=O)N[C@H](C(=O)N[C@@H](CCCCN)C(=O)NCC(=O)N[C@@H](CCCNC(=N)N)C(N)=O)C(C)C` (stereo partly specified) are 0.162, 20.7 h and 10.47.

In general, half-life refers to the time needed for the level to fall by half in the phase considered. Higher therefore signals slow loss. A word on the pEC50: it is −log10 of the EC50, conventionally taken in molar units.
